Experimental data as given in ChEMBL document CHEMBL3763099, “Synthesis and evaluation of 1,7-diheteroarylhepta-1,4,6-trien-3-ones as curcumin-based anticancer agents” (Eur J Med Chem, 2016).

Assays:
Type in all cases: functional
[1] = Cytotoxicity against human DU145 cells assessed as inhibition of cell viability at 10 uM after 3 days by trypan blue dye exclusion assay; conditions: DU-145, 72 h
Outline: (§1)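 Viable cells were counted by trypan blue exclusion on an automated analyzer. Viability was taken as treated/vehicle viable cell count. The inhibitory rate is the control percentage viability minus the treated percentage viability. Variation between replicate experiments was at most 5%.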

HeLa [2] = assay: Cytotoxicity against human HeLa cells assessed as inhibition of cell viability at 1 uM after 3 days by trypan blue dye exclusion assay; conditions: 72 h; outline: as §1
LNCaP [3] = assay: Cytotoxicity against human LNCAP cells assessed as inhibition of cell viability at 10 uM after 3 days by trypan blue dye exclusion assay; conditions: 72 h; outline: as §1
[4] = Cytotoxicity against human PC3 cells assessed as inhibition of cell viability at 10 uM after 3 days by trypan blue dye exclusion assay; conditions: PC-3, 72 h; outline: as §1
LNCaP [5] = assay: Cytotoxicity against human LNCAP cells assessed as inhibition of cell viability at 1 uM after 3 days by trypan blue dye exclusion assay; conditions: 72 h; outline: as §1
HeLa [6] = assay: Cytotoxicity against human HeLa cells assessed as inhibition of cell viability at 10 uM after 3 days by trypan blue dye exclusion assay; conditions: 72 h; outline: as §1
[7] = Cytotoxicity against human PC3 cells assessed as inhibition of cell viability at 1 uM after 3 days by trypan blue dye exclusion assay; conditions: PC-3, 72 h; outline: as §1
[8] = Cytotoxicity against human DU145 cells assessed as inhibition of cell viability at 1 uM after 3 days by trypan blue dye exclusion assay; conditions: DU-145, 72 h; outline: as §1

| Compound | inhibition at 10 µM [1] | inhibition at 1 µM (HeLa [2]) | inhibition at 10 µM (LNCaP [3]) | inhibition at 10 µM [4] | inhibition at 1 µM (LNCaP [5]) | inhibition at 10 µM (HeLa [6]) | inhibition at 1 µM [7] | inhibition at 1 µM [8] |
| --- | --- | --- | --- | --- | --- | --- | --- | --- |
| CC(C)=CCn1ccnc1/C=C/C=C/C(=O)/C=C/c1nccn1CC=C(C)C | 75% | 66% | 70% | 87% | 38% | 94% | 35% | 0% |
| COc1cc(/C=C/C(=O)CC(=O)/C=C/c2ccc(O)c(OC)c2)ccc1O [CURCUMIN] | 59% | 14% | 66% | 55% | 29% | 50% | 2.5% | 7% |
| CCCCCCCn1ccnc1/C=C/C=C/C(=O)/C=C/c1nccn1CCCCCCC | 93% | 13% | 70% | 92% | 12% | 99% | 28% | 25% |
| Cc1nc(C(F)(F)F)c(/C=C/C=C/C(=O)/C=C/c2sc(C)nc2C(F)(F)F)s1 | 80% | 12% | 92% | 88% | 37% | 96% | 24% | 13% |
| CCn1ccnc1/C=C/C=C/C(=O)/C=C/c1nccn1CC | 84% | 43% | 62% | 85% | 23% | 98% | 32% | 34% |
| CCCCCn1ccnc1/C=C/C=C/C(=O)/C=C/c1nccn1CCCCC | 88% | 39% | 94% | 86% | 44% | 95% | 36% | 43% |
| O=C(/C=C/C=C/c1ccncc1F)/C=C/c1ccncc1F | 81% | 26% | 66% | 84% | 31% | 94% | 19% | 36% |
| CCCCn1ccnc1/C=C/C=C/C(=O)/C=C/c1nccn1CCCC | 91% | 44% | 92% | 87% | 47% | 92% | 33% | 35% |
| CCCn1ccnc1/C=C/C=C/C(=O)/C=C/c1nccn1CCC | 84% | 34% | 95% | 91% | 38% | 98% | 23% | 25% |
| O=C(/C=C/C=C/c1ccncc1)/C=C/c1ccncc1 | 81% | 22% | 50% | 84% | 20% | 95% | 33% | 60% |
| CC(C)CCn1ccnc1/C=C/C=C/C(=O)/C=C/c1nccn1CCC(C)C | 88% | 31% | 75% | 89% | 33% | 95% | 32% | 32% |
| O=C(/C=C/C=C/c1nccs1)/C=C/c1nccs1 | 65% | 11% | 80% | 86% | 28% | 94% | 28% | 2% |
| Cn1ccnc1/C=C/C=C/C(=O)/C=C/c1nccn1C | 66% | 18% | 55% | 83% | 41% | 93% | 35% | 21% |
| O=C(/C=C/C=C/c1cccnc1)/C=C/c1cccnc1 | 87% | 20% | 61% | 86% | 2% | 97% | 24% | 24% |
| Cc1cc(/C=C/C=C/C(=O)/C=C/c2cc(C)on2)no1 | 79% | 17% | 70% | 88% | 13% | 97% | 25% | 25% |
| Cc1csc(/C=C/C=C/C(=O)/C=C/c2nc(C)cs2)n1 | 46% | 20% | 57% | 86% | 21% | 96% | 25% | 8% |
| CCCCCCn1ccnc1/C=C/C=C/C(=O)/C=C/c1nccn1CCCCCC | 86% | 32% | 76% | 85% | 31% | 98% | 11% | 34% |
| Cn1cc(Br)c(/C=C/C=C/C(=O)/C=C/c2nn(C)cc2Br)n1 | 86% | 52% | 63% | 91% | 38% | 95% | 25% | 42% |
| CC(C)CCn1c(/C=C/C=C/C(=O)/C=C/c2nc3ccccc3n2CCC(C)C)nc2ccccc21 | 97% | 53% | 60% | 93% | 15% | 97% | 58% | 21% |
| Cc1cccc(/C=C/C=C/C(=O)/C=C/c2cccc(C)n2)n1 | 75% | 40% | 57% | 91% | 50% | 94% | 35% | 12% |
| O=C(/C=C/C=C/c1ccccn1)/C=C/c1ccccn1 | 37% | 21% | 7.2% | 20% | 0% | 24% | 17% | 11% |
